# According to ChEMBL document CHEMBL1140227, “Histone deacetylase inhibitors through click chemistry” (J Med Chem, 2008):
# What was measured:
# Type in all cases: functional
# HOP-92 = experiment: Growth inhibition of human HOP92 cells at 10 uM relative to control; settings: values are per cent of control
# In short: (§1)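 Single-dose preliminary screen in the NCI human cancer cell line panel, run by the NIH. Percent inhibition of cell line growth was calculated by comparison with untreated samples.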
# SK-MEL-5 = experiment: Growth inhibition of human SK-MEL-5 cells at 10 uM relative to control; settings: values are per cent of control; in short: as §1
# TK-10 [1] = experiment: Growth inhibition of human TK10 cells at 10 uM relative to control; settings: values are per cent of control
# In short: (§2)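 Single-dose NCI human tumour cell line screen, run by the NIH. Percent inhibition of cell line growth was calculated by comparison with untreated samples.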
# [2] = Growth inhibition of human Hs 578T cells at 10 uM relative to control; settings: values are per cent of control; in short: as §1
# Leukemia cell = experiment: cells; settings: Homo sapiens
# cells [3] = settings: Homo sapiens, Cancer cell lines
# NCI-H322M = experiment: Growth inhibition of human NCI-H322M cells at 10 uM relative to control; settings: values are per cent of control; in short: as §1
# NCI/ADR-RES = experiment: Growth inhibition of human NCI/ADR-RES cells at 10 uM relative to control; settings: values are per cent of control; in short: as §1
# NCI-H23 = experiment: Growth inhibition of human NCI-H23 cells at 10 uM relative to control; settings: values are per cent of control; in short: as §1
# TK-10 [4] = experiment: Growth inhibition of human TK10 cells
# In short: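 NCI five-dose screen, run by the NIH. Each drug was tested at five concentrations alongside a control, using two microtiter plates per cell line. SAHA was included as the standard.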
# OVCAR-8 = experiment: Growth inhibition of human OVCAR8 cells at 10 uM relative to control; settings: values are per cent of control; in short: as §1
# CAKI-1 = experiment: Growth inhibition of human Caki1 cells at 10 uM relative to control; settings: values are per cent of control; in short: as §1
# MDA-MB-231 = experiment: Growth inhibition of human MDA-MB-231 cells at 10 uM relative to control; settings: values are per cent of control; in short: as §1
# SW-620 = experiment: Growth inhibition of human SW620 cells at 10 uM relative to control; settings: values are per cent of control; in short: as §2
# cells [5] = settings: Homo sapiens, Cancer cell lines; remark: listed apart in the source
# A498 = experiment: Growth inhibition of human A498 cells at 10 uM relative to control; settings: values are per cent of control; in short: as §1
# UACC-257 = experiment: Growth inhibition of human UACC257 cells at 10 uM relative to control; settings: values are per cent of control; in short: as §2
# HCT-15 = experiment: Growth inhibition of human HCT15 cells at 10 uM relative to control; settings: values are per cent of control; in short: as §1
# MDA-MB-468 = experiment: Growth inhibition of human MDA-MB-468 cells at 10 uM relative to control; settings: values are per cent of control; in short: as §1
# OVCAR-4 = experiment: Growth inhibition of human OVCAR4 cells at 10 uM relative to control; settings: values are per cent of control; in short: as §1
# NCI-H226 = experiment: Growth inhibition of human NCI-H226 cells at 10 uM relative to control; settings: values are per cent of control; in short: as §1
# SF-268 = experiment: Growth inhibition of human SF268 cells at 10 uM relative to control; settings: values are per cent of control; in short: as §1
# RXF 393 = experiment: Growth inhibition of human […] cells
# COLO 205 = experiment: Growth inhibition of human COLO205 cells at 10 uM relative to control; settings: values are per cent of control; in short: as §1
# K562 = experiment: Growth inhibition of human K562 cells at 10 uM relative to control; settings: values are per cent of control; in short: as §1
# cells [6] = settings: Homo sapiens, Cancer cell lines; remark: listed apart in the source
# 786-0 = experiment: Growth inhibition of human 786-0 cells at 10 uM relative to control; settings: values are per cent of control; in short: as §1
# KM12 = experiment: Growth inhibition of human KM12 cells at 10 uM relative to control; settings: values are per cent of control; in short: as §1
# cells [7] = settings: Homo sapiens, Cancer cell lines; remark: listed apart in the source
# HL-60(TB) = experiment: Growth inhibition of human HL-60(TB) cells at 10 uM relative to control; settings: read-out: INH
# In short: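 Single-dose cell line screen run by the NCI (NIH) in its human cancer cell line panel, which includes the leukemia line HL-60(TB). Percent growth inhibition was calculated by comparison with untreated samples.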
# MCF7 = experiment: Growth inhibition of human MCF7 cells at 10 uM relative to control; settings: values are per cent of control; in short: as §1
# OVCAR-5 = experiment: Growth inhibition of human OVCAR5 cells at 10 uM relative to control; settings: values are per cent of control; in short: as §1
# UACC-62 = experiment: Growth inhibition of human UACC62 cells at 10 uM relative to control; settings: values are per cent of control; in short: as §2
# T47D = experiment: Growth inhibition of human T47D cells at 10 uM relative to control; settings: values are per cent of control; in short: as §2
compound,measurement,setting,value
O=C(/C=C/c1cn(C/C=C/c2ccccc2)nn1)NO,"growth, % of control at 10 µM",HOP-92,-42%
same,"growth, % of control at 10 µM",SK-MEL-5,-79%
same,"growth, % of control at 10 µM",TK-10 [1],-8.37%
same,"growth, % of control at 10 µM",[2],26%
same,inhibition at 10 µM,Leukemia cell,-6%
same,inhibition at 10 µM,cells [3],1%
same,"growth, % of control at 10 µM",NCI-H322M,9.59%
same,"growth, % of control at 10 µM",NCI/ADR-RES,-14.2%
same,"growth, % of control at 10 µM",NCI-H23,21.4%
same,GI50,TK-10 [4],495 nM
same,"growth, % of control at 10 µM",OVCAR-8,1.24%
same,"growth, % of control at 10 µM",CAKI-1,7.42%
same,"growth, % of control at 10 µM",MDA-MB-231,20.9%
same,"growth, % of control at 10 µM",SW-620,-61.5%
same,inhibition at 10 µM,cells [5],-18%
same,"growth, % of control at 10 µM",A498,-74.4%
same,"growth, % of control at 10 µM",UACC-257,-32.1%
same,"growth, % of control at 10 µM",HCT-15,9.7%
same,"growth, % of control at 10 µM",MDA-MB-468,45.8%
same,"growth, % of control at 10 µM",OVCAR-4,55.7%
same,"growth, % of control at 10 µM",NCI-H226,23.7%
same,"growth, % of control at 10 µM",SF-268,-0.08%
same,GI50,RXF 393,< 10 nM
same,"growth, % of control at 10 µM",COLO 205,-75.7%
same,"growth, % of control at 10 µM",K562,-10.9%
same,inhibition at 10 µM,cells [6],1%
same,"growth, % of control at 10 µM",786-0,-36.1%
same,"growth, % of control at 10 µM",KM12,8.61%
same,growth percent at 10 µM,cells [7],8%
same,"growth, % of control at 10 µM",HL-60(TB),-5.68%
same,"growth, % of control at 10 µM",MCF7,13.6%
same,"growth, % of control at 10 µM",OVCAR-5,1.43%
same,"growth, % of control at 10 µM",UACC-62,-71.2%
same,"growth, % of control at 10 µM",T47D,-11.9%
